Measured values published in ChEMBL document CHEMBL3994577, “New amphiphilic neamine conjugates bearing a metal binding motif active against MDR E. aerogenes Gram-negative bacteria” (2017).
Values after ≈ are worked out from the molar mass of the structure shown. Active and inactive are the calls of the source. The rule behind the calls is not given here. Bridge positions count the residues as written; N and C are the ends. Square brackets hold non-standard residues; d marks the D form. Peptide text beside a SMILES is read from it. * marks the point of attachment. βNA = c1ccc2cc(N*)ccc2c1; Dab = NCC[C@H](N)C(=O)O

Tests used:
Klebsiella aerogenes [1] = experiment: Decrease in 1,2'-DiNaphtylAmine efflux in multidrug resistant Enterobacter aerogenes EA289 over-expressing AcrAB-TolC up to 128 uM after 18 hrs measured every 4 sec for 6 mins in presence of glucose by fluorescence assay
Escherichia coli [2] = experiment: Antibacterial activity against wild type Escherichia coli AG100 after 18 hrs by broth dilution method; assay type: functional; settings: AG100, 18 h
Method in brief: (§1)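 Broth microdilution MIC in MH broth with two-fold serial dilutions of compounds from DMSO solutions (final DMSO ≤ 0.5%). Inoculum was 2x10⁵ cfu per 200 µL, incubated 18 h at 37°C. MIC was the lowest concentration with no visible growth, given as the mean of at least three independent experiments, in µM. AG100A was grown with kanamycin (50 µg.mL^-1).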

Escherichia coli [3] = experiment: Antibacterial activity against AcrAB deficient Escherichia coli AG100A after 18 hrs by broth dilution method; assay type: functional
Method in brief: as §1

Klebsiella aerogenes [4] = experiment: Antibacterial activity against multidrug resistant Enterobacter aerogenes EA289 over-expressing AcrAB-TolC after 18 hrs by broth dilution method; assay type: functional; settings: EA289, 18 h
Method in brief: (§2)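 Broth microdilution in MH broth. Inoculum 2x10⁵ cfu per well, with two-fold serial dilutions of compound from DMSO stocks (final DMSO ≤0.5%). MIC is the lowest concentration with no visible growth after 18 h at 37°C. Values are means of at least three independent experiments, in µM. Strains grown at 37°C; EA298 kept with kanamycin 50 µg.mL^-1.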

Escherichia coli [5] = experiment: Antibacterial activity against wild type Escherichia coli AG100 after 18 hrs in presence of polymyxin B nonapeptide by broth dilution method; assay type: functional; settings: AG100, 18 h
Escherichia coli [6] = experiment: Antibacterial activity against AcrAB deficient Escherichia coli AG100A after 18 hrs in presence of polymyxin B nonapeptide by broth dilution method; assay type: functional
Klebsiella aerogenes [7] = experiment: Antibacterial activity against multidrug resistant Enterobacter aerogenes EA289 over-expressing AcrAB-TolC after 18 hrs in presence of polymyxin B nonapeptide by broth dilution method; assay type: functional; settings: EA289, 18 h
Method in brief: as §2

Klebsiella aerogenes [8] = experiment: Induction of membrane permeability in multidrug resistant Enterobacter aerogenes EA289 over-expressing AcrAB-TolC assessed as increase in nitrocefin hydrolysis measured for 1 hr in presence of CCCP; assay type: functional
Method in brief: (§3)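 EA289 grown to exponential phase (OD600 0.5), washed in PPB (K₂HPO₄ 20 mM, MgCl₂ 1 mM, pH 7), adjusted to OD 0.375. Cells mixed with two-fold dilutions of compound (final 2–64 µM) plus CCCP 3.3 µM at 37°C. Nitrocefin added at t=0; OD490 followed for 1 h. Duplicate or triplicate.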

Klebsiella aerogenes [9] = experiment: Induction of membrane permeability in multidrug resistant Enterobacter aerogenes EA289 over-expressing AcrAB-TolC assessed as nitrocefin hydrolysis at 64 uM after 1 hr in presence of CCCP relative to control; assay type: functional; set-up: scale not given: the % may be the effect or the level left
Method in brief: as §3

Klebsiella aerogenes [10] = experiment: Decrease in 1,2'-DiNaphtylAmine efflux in multidrug resistant Enterobacter aerogenes EA289 over-expressing AcrAB-TolC at 32 uM after 18 hrs measured every 4 sec for 6 mins in presence of glucose by fluorescence assay; assay type: functional
Method in brief: (§4)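 EA289 grown 24 h at 37°C, washed and resuspended in PPB at OD600 0.25. Cells loaded with 1,2'-DNA 32 µM plus CCCP 5 µM for 18 h at 37°C in the dark, washed, then mixed with compound (final 0.5–128 µM) at 37°C. Fluorescence (ex 370/em 420 nm) read every 4 s for 6 min. Glucose added at cycle 20 (~100 s) to start efflux.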

Klebsiella aerogenes [11] = experiment: Antibacterial activity against Enterobacter aerogenes EA298 TolC deficient after 18 hrs by broth dilution method; settings: EA298, 18 h
Klebsiella aerogenes [12] = experiment: Antibacterial activity against Enterobacter aerogenes EA298 TolC deficient after 18 hrs in presence of polymyxin B nonapeptide by broth dilution method; settings: EA298, 18 h
Klebsiella aerogenes [13] = experiment: Induction of membrane permeability in multidrug resistant Enterobacter aerogenes EA289 over-expressing AcrAB-TolC assessed as nitrocefin hydrolysis at 3 uM up to 20 mins in presence of CCCP relative to control; assay type: functional
Method in brief: as §3

Klebsiella aerogenes [14] = experiment: Decrease in 1,2'-DiNaphtylAmine efflux in multidrug resistant Enterobacter aerogenes EA289 over-expressing AcrAB-TolC up to 32 uM after 18 hrs measured every 4 sec for 6 mins in presence of glucose by fluorescence assay; assay type: functional
Method in brief: as §4

Klebsiella aerogenes [15] = experiment: Induction of membrane permeability in multidrug resistant Enterobacter aerogenes EA289 over-expressing AcrAB-TolC assessed as nitrocefin hydrolysis at 0.75 to 48 uM after 1 hr in presence of CCCP; assay type: functional
Klebsiella aerogenes [16] = experiment: Decrease in 1,2'-DiNaphtylAmine efflux in multidrug resistant Enterobacter aerogenes EA289 over-expressing AcrAB-TolC at 8 to 16 uM after 18 hrs measured every 4 sec for 6 mins in presence of glucose by fluorescence assay; assay type: functional
Method in brief: as §4

[17] = Binding affinity to Zn2+ in Muller-Hinton broth at 50 uM by ESI-MS analysis
Method in brief: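 Free ligand incubated in Mueller Hinton broth, the medium used for the antibacterial assays, then analysed by positive-ion ESI mass spectrometry for metal-bound species. […] Preformed Zn(II) and Cu(II) complexes were incubated in MH under the same conditions to check their stability.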

Klebsiella aerogenes [18] = experiment: Induction of membrane permeability in multidrug resistant Enterobacter aerogenes EA289 over-expressing AcrAB-TolC assessed as nitrocefin hydrolysis at 32 uM after 50 mins in presence of CCCP relative to control; assay type: functional; set-up: scale not given: the % may be the effect or the level left
Method in brief: as §3

N=C(N)NCCC[C@H](NC(=O)[C@@H](N)Cc1ccccc1)C(=O)Nc1ccc2ccccc2c1 (H-Phe-Arg-βNA)
Activity (Klebsiella aerogenes [1]): inactive

NC[C@H]1O[C@H](O[C@H]2[C@H](OCCCCCCNC(=O)CCCC(=O)Nc3cccc(CN(Cc4ccccc4)Cc4ccccc4)c3)[C@@H](OCc3ccc4ccccc4c3)[C@H](N)C[C@@H]2N)[C@H](N)[C@@H](OCc2ccc3ccccc3c2)[C@@H]1OCc1ccc2ccccc2c1
MIC (Escherichia coli [2]): 128 µM (≈ 159 µg/mL)
MIC (Escherichia coli [3]): 32 to 128 µM (≈ 39.7 to 159 µg/mL)
MIC (Klebsiella aerogenes [4]): 128 µM (≈ 159 µg/mL)
MIC (Escherichia coli [5]): 32 to 64 µM
MIC (Escherichia coli [6]): 32 µM
MIC (Klebsiella aerogenes [7]): 128 µM
Activity (Klebsiella aerogenes [8]): Dose-dependent effect
Activity (Klebsiella aerogenes [9]): 20%
Activity (Klebsiella aerogenes [10]): Active
MIC (Klebsiella aerogenes [11]): 64 to 128 µM (≈ 79.4 to 159 µg/mL)
MIC (Klebsiella aerogenes [12]): 32 to 64 µM

POLYMYXIN B
Activity (Klebsiella aerogenes [13]): Active

NCCCCCCO[C@@H]1[C@@H](OCc2ccc3ccccc3c2)[C@H](N)C[C@H](N)[C@H]1O[C@H]1O[C@H](CN)[C@@H](OCc2ccc3ccccc3c2)[C@H](OCc2ccc3ccccc3c2)[C@H]1N
MIC (Escherichia coli [2]): 8 µM (≈ 6.74 µg/mL)
MIC (Escherichia coli [3]): 8 µM (≈ 6.74 µg/mL)
MIC (Klebsiella aerogenes [4]): 16 µM (≈ 13.5 µg/mL)
MIC (Escherichia coli [5]): 8 µM
MIC (Escherichia coli [6]): 4 µM
MIC (Klebsiella aerogenes [7]): 16 to 32 µM
Activity (Klebsiella aerogenes [8]): Dose-dependent effect
MIC (Klebsiella aerogenes [11]): 4 µM (≈ 3.37 µg/mL)
MIC (Klebsiella aerogenes [12]): 4 to 8 µM

O=C(N[C@H](CO)[C@H](O)c1ccc([N+](=O)[O-])cc1)C(Cl)Cl [CHLORAMPHENICOL]
MIC (Escherichia coli [2]): 8 µM (≈ 2.59 µg/mL)
MIC (Escherichia coli [3]): 1 µM (≈ 0.323 µg/mL)
MIC (Klebsiella aerogenes [4]): > 128 µM
MIC (Klebsiella aerogenes [11]): 32 µM (≈ 10.3 µg/mL)

N#CC(C#N)=NNc1cccc(Cl)c1
Activity (Klebsiella aerogenes [14]): Active

CC(C)C[C@@H]1NC(=O)[C@@H](Cc2ccccc2)NC(=O)[C@H](CCN)NC(=O)[C@@H](NC(=O)[C@H](CCN)NC(=O)[C@@H](N)[C@@H](C)O)CCNC(=O)[C@H]([C@@H](C)O)NC(=O)[C@H](CCN)NC(=O)[C@H](CCN)NC1=O (H-T[Dab][Dab][Dab][dF]L[Dab][Dab]T; lactam 3-C)
Activity (Klebsiella aerogenes [15]): inactive

[N-]=[N+]=NCCCCCCO[C@@H]1[C@@H](OCc2ccc3ccccc3c2)[C@H](N)C[C@H](N)[C@H]1O[C@H]1O[C@H](CN)[C@@H](OCc2ccc3ccccc3c2)[C@H](OCc2ccc3ccccc3c2)[C@H]1N
MIC (Escherichia coli [2]): 32 µM (≈ 27.8 µg/mL)
MIC (Escherichia coli [3]): 32 µM (≈ 27.8 µg/mL)
MIC (Klebsiella aerogenes [4]): 16 µM (≈ 13.9 µg/mL)
MIC (Escherichia coli [5]): 32 µM
MIC (Escherichia coli [6]): 16 µM
MIC (Klebsiella aerogenes [7]): 8 to 32 µM
MIC (Klebsiella aerogenes [11]): 16 µM (≈ 13.9 µg/mL)
MIC (Klebsiella aerogenes [12]): 32 µM

NC[C@H]1O[C@H](O[C@H]2[C@H](OCCCCCCNC(=O)CCCC(=O)N3CCCNCCNCCCNCC3)[C@@H](OCc3ccc4ccccc4c3)[C@H](N)C[C@@H]2N)[C@H](N)[C@@H](OCc2ccc3ccccc3c2)[C@@H]1OCc1ccc2ccccc2c1
MIC (Escherichia coli [2]): 4 µM (≈ 4.55 µg/mL)
MIC (Escherichia coli [3]): 2 µM (≈ 2.28 µg/mL)
MIC (Klebsiella aerogenes [4]): 4 to 16 µM (≈ 4.55 to 18.2 µg/mL)
MIC (Escherichia coli [5]): 2 µM
MIC (Escherichia coli [6]): 1 to 2 µM
MIC (Klebsiella aerogenes [7]): 8 µM
Activity (Klebsiella aerogenes [8]): Dose-dependent effect
Activity (Klebsiella aerogenes [16]): Active
MIC (Klebsiella aerogenes [11]): 2 to 4 µM (≈ 2.28 to 4.55 µg/mL)
MIC (Klebsiella aerogenes [12]): 2 µM

NC[C@H]1O[C@H](O[C@H]2[C@H](OCCCCCCNC(=O)CCCC(=O)Nc3cccc(CN(Cc4ccccn4)Cc4ccccn4)n3)[C@@H](OCc3ccc4ccccc4c3)[C@H](N)C[C@@H]2N)[C@H](N)[C@@H](OCc2ccc3ccccc3c2)[C@@H]1OCc1ccc2ccccc2c1
Activity [17]: Active
MIC (Escherichia coli [2]): 2 to 4 µM (≈ 2.49 to 4.97 µg/mL)
MIC (Escherichia coli [3]): 2 µM (≈ 2.49 µg/mL)
MIC (Klebsiella aerogenes [4]): 4 µM (≈ 4.97 µg/mL)
MIC (Escherichia coli [5]): 2 to 4 µM
MIC (Escherichia coli [6]): 2 µM
MIC (Klebsiella aerogenes [7]): 4 to 8 µM
Activity (Klebsiella aerogenes [8]): Dose-dependent effect
Activity (Klebsiella aerogenes [18]): 90%
Activity (Klebsiella aerogenes [16]): Active
MIC (Klebsiella aerogenes [11]): 2 to 8 µM (≈ 2.49 to 9.95 µg/mL)
MIC (Klebsiella aerogenes [12]): 2 µM

NC[C@H]1O[C@H](O[C@H]2[C@H](OCCCCCCNC(=O)CCCCN(Cc3ccccn3)Cc3ccccn3)[C@@H](OCc3ccc4ccccc4c3)[C@H](N)C[C@@H]2N)[C@H](N)[C@@H](OCc2ccc3ccccc3c2)[C@@H]1OCc1ccc2ccccc2c1
MIC (Escherichia coli [2]): 8 to 16 µM (≈ 8.99 to 18 µg/mL)
MIC (Escherichia coli [3]): 8 to 16 µM (≈ 8.99 to 18 µg/mL)
MIC (Klebsiella aerogenes [4]): 16 µM (≈ 18 µg/mL)
MIC (Escherichia coli [5]): 4 µM
MIC (Escherichia coli [6]): 2 to 4 µM
MIC (Klebsiella aerogenes [7]): 8 µM
Activity (Klebsiella aerogenes [8]): Dose-dependent effect
Activity (Klebsiella aerogenes [9]): 60%
Activity (Klebsiella aerogenes [16]): Active
MIC (Klebsiella aerogenes [11]): 8 µM (≈ 8.99 µg/mL)
MIC (Klebsiella aerogenes [12]): 4 to 8 µM

CN1CCN(c2c(F)cc3c(=O)c(C(=O)O)cn(CCF)c3c2F)CC1 [FLEROXACIN]
MIC (Escherichia coli [2]): 0.5 µM (≈ 0.185 µg/mL)
MIC (Escherichia coli [3]): 0.125 µM (≈ 0.0462 µg/mL)
MIC (Klebsiella aerogenes [4]): > 128 µM
MIC (Klebsiella aerogenes [11]): 16 µM (≈ 5.91 µg/mL)

NC[C@H]1O[C@H](O[C@H]2[C@H](O)[C@@H](O)[C@H](N)C[C@@H]2N)[C@H](N)[C@@H](O)[C@@H]1O [NEAMINE]
MIC (Escherichia coli [2]): 16 to 32 µM (≈ 5.16 to 10.3 µg/mL)
MIC (Escherichia coli [3]): 128 µM (≈ 41.3 µg/mL)
MIC (Klebsiella aerogenes [4]): 32 µM (≈ 10.3 µg/mL)
MIC (Escherichia coli [5]): 8 µM
MIC (Escherichia coli [6]): 128 µM
MIC (Klebsiella aerogenes [7]): 16 µM
MIC (Klebsiella aerogenes [11]): > 128 µM
MIC (Klebsiella aerogenes [12]): > 128 µM

O=C(O)c1cn(C2CC2)c2cc(N3CCNCC3)c(F)cc2c1=O [CIPROFLOXACIN]
MIC (Escherichia coli [2]): 0.125 µM (≈ 0.0414 µg/mL)
MIC (Escherichia coli [3]): 0.03 µM (≈ 0.00994 µg/mL)
MIC (Klebsiella aerogenes [4]): 64 µM (≈ 21.2 µg/mL)
MIC (Klebsiella aerogenes [11]): 8 µM (≈ 2.65 µg/mL)

CC(C)(O/N=C(\C(=O)N[C@@H]1C(=O)N2C(C(=O)[O-])=C(C[n+]3ccccc3)CS[C@H]12)c1csc(N)n1)C(=O)O [CEFTAZIDIME]
MIC (Escherichia coli [2]): 0.5 µM (≈ 0.273 µg/mL)
MIC (Escherichia coli [3]): 0.25 µM (≈ 0.137 µg/mL)
MIC (Klebsiella aerogenes [4]): > 128 µM
MIC (Klebsiella aerogenes [11]): > 128 µM
